Laboratory results published in ChEMBL document CHEMBL3046144, “Insecticidal and fumigant activities of Cinnamomum cassia bark-derived materials against Mechoris ursulus (Coleoptera: attelabidae)” (2000).

Experiments:
Type in all cases: functional
Attelabidae [1] = assay: Insecticidal activity against Mechoris ursulus assessed as mortality at 5 mg/paper at 25 +/- 1 degC measured after 48 hr by filter paper diffusion method
In short: (§1)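 M. ursulus larvae. Compound in 1 mL acetone applied to a filter paper (50-mm diameter), dried in a hood 2 min, then placed in the bottom of a polyethylene cup with the larvae. Controls got 1 mL acetone. Held at 25 ± 1 °C, 50-60% RH, 16L:8D. Run in triplicate, mean ± SE.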

Attelabidae [2] = assay: Insecticidal activity against Mechoris ursulus assessed as mortality at 1 mg/paper at 25 +/- 1 degC measured after 48 hr by filter paper diffusion method; in short: as §1
Attelabidae [3] = assay: Insecticidal activity against Mechoris ursulus assessed as mortality at 2.5 mg/paper at 25 +/- 1 degC measured after 48 hr by filter paper diffusion method; in short: as §1

O=C/C=C/c1ccccc1 [CINNAMALDEHYDE]
mortality (Attelabidae [1]): 100% | mortality (Attelabidae [2]): 83.3% | mortality (Attelabidae [3]): 100%

O=C(O)/C=C/c1ccccc1 [CINNAMIC ACID]
mortality (Attelabidae [1]): 86.7% | mortality (Attelabidae [2]): 53.3% | mortality (Attelabidae [3]): 73.3%

OC/C=C/c1ccccc1 [CINNAMIC ALCOHOL]
mortality (Attelabidae [1]): 50%

C=CCc1ccc(O)c(OC)c1 [EUGENOL]
mortality (Attelabidae [1]): 100% | mortality (Attelabidae [2]): 66.7% | mortality (Attelabidae [3]): 90%

O=Cc1ccccc1O [SALICYLADEHYDE]
mortality (Attelabidae [1]): 100% | mortality (Attelabidae [2]): 74.4% | mortality (Attelabidae [3]): 88.9%
